According to ChEMBL document CHEMBL1143003, “Novel tricyclic compounds having acetylene groups at C-8a and cyano enones in rings A and C: highly potent anti-inflammatory and cytoprotective agents” (J Med Chem, 2007):
The source made the active and inactive calls. The calls are words filed in the database; no cut-off is given here.

Legend:
RAW = assay: Inhibition of interferon gamma-stimulated NO production in RAW 264.7 cells after 24 hrs; assay type: functional, cell-based, Mus musculus
[1] = biological target: T1, Heme oxygenase 1 (Mus musculus) (UniProt P14901); assay: Induction of HO1 in CD1 mouse liver at 1 umol, po after 6 hrs; assay type: organism-based
T1 sequence (whole entry): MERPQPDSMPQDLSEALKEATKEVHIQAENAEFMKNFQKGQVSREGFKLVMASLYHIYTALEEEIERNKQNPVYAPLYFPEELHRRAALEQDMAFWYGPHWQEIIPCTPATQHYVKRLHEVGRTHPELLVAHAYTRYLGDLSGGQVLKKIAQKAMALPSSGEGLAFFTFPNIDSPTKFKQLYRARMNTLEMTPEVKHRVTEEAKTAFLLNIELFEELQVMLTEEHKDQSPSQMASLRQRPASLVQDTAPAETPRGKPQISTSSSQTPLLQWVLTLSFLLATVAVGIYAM
In short: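 Compound given orally at 1 μmol. Livers were collected 6 h later, and HO-1 protein was measured by Western blot.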

[2] = biological target: T1, Heme oxygenase 1 (Mus musculus); assay: Induction of HO1 in CD1 mouse stomach at 1 umol, po after 6 hrs; assay type: organism-based
In short: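 Male CD-1 mice, three per group, were each gavaged with a single 1 μmol dose. HO-1 induction was then assessed in the stomach.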

SMILES | IC50 (RAW; raw) [nM] | IC50 (RAW; Mus musculus, RAW, 24 h) [nM] | Activity [1] | Activity [2]
C#C[C@]12C=C(C#N)C(=O)C=C1[C@@]1(C)C=C(C#N)C(=O)C(C)(C)[C@@H]1CC2 (racemic) [listing 1 of 2 here] | 1 |  |  | 
C#C[C@@]12C=C(C#N)C(=O)C=C1[C@]1(C)C=C(C#N)C(=O)C(C)(C)C1CC2 (some centres undefined) |  | 1 |  | 
C#C[C@]12C=C(C#N)C(=O)C=C1[C@@]1(C)C=C(C#N)C(=O)C(C)(C)[C@@H]1CC2 | 3 |  |  | 
CC#C[C@]12C=C(C#N)C(=O)C=C1[C@@]1(C)C=C(C#N)C(=O)C(C)(C)[C@@H]1CC2 (racemic) |  | 5 |  | 
CC[C@]12C=C(C#N)C(=O)C=C1[C@@]1(C)C=C(C#N)C(=O)C(C)(C)[C@@H]1CC2 (racemic) |  | 10 |  | 
CC1(C)CC[C@]2(C#N)CC[C@]3(C)C(C(=O)C=C4[C@@]5(C)C=C(C#N)C(=O)C(C)(C)[C@@H]5CC[C@]43C)C2C1 (some centres undefined) [CDDO-CN] |  | 1 |  | 
CC1(C)C(=O)C(C#N)=C[C@]2(C)C3=CC(=O)C(C#N)=C[C@]3(C#C[Si](C)(C)C)CC[C@@H]12 |  | 3 |  | 
C=C[C@]12C=C(C#N)C(=O)C=C1[C@@]1(C)C=C(C#N)C(=O)C(C)(C)[C@@H]1CC2 (racemic) |  | 10 |  | 
C#C[C@]12C=C(C#N)C(=O)C=C1[C@@]1(C)C=C(C#N)C(=O)C(C)(C)[C@@H]1CC2 (racemic) [listing 2 of 2 here] |  |  | Active | Active
CC1(C)C(=O)C(C#N)=C[C@]2(C)C3=CC(=O)C(C#N)=C[C@]3(C)CC[C@@H]12 |  | 30 | Active | Active
C[C@@H]1C[C@H]2[C@@H]3CCC4=CC(=O)C=C[C@]4(C)[C@@]3(F)[C@@H](O)C[C@]2(C)[C@@]1(O)C(=O)CO [DEXAMETHASONE] |  | 20 |  | 
CC1(C)CC[C@]2(C(=O)O)CC[C@]3(C)[C@H](C(=O)C=C4[C@@]5(C)C=C(C#N)C(=O)C(C)(C)[C@@H]5CC[C@]43C)[C@@H]2C1 [BARDOXOLONE] |  | 20 | Active | Active
CC1(C)C(=O)C(C#N)=C[C@]2(C)C3=CC(=O)C(C#N)=CC3(C#C[Si](C)(C)C)CC[C@@H]12 (mixture of isomers) |  | 3 |  | 
CC1(C)C(=O)C(C#N)=C[C@@]2(C)C3=CC(=O)C(C#N)=C[C@@]3(C#C[Si](C)(C)C)CCC12 (some centres undefined) |  | 2 |  | 
CC1(C)C(=O)C(C#N)=C[C@]2(C)C3=CC(=O)C(C#N)=C[C@]3(C#CC#N)CC[C@@H]12 (racemic) |  | 4 |  | 
CCC#C[C@]12C=C(C#N)C(=O)C=C1[C@@]1(C)C=C(C#N)C(=O)C(C)(C)[C@@H]1CC2 (racemic) |  | 20 |  | 
CC1(C)CC[C@]2(C(=O)n3ccnc3)CC[C@]3(C)[C@H](C(=O)C=C4[C@@]5(C)C=C(C#N)C(=O)C(C)(C)[C@@H]5CC[C@]43C)[C@@H]2C1 |  | 1 | Active | Active
